The values that follow come from ChEMBL document CHEMBL4400507, “Discovery of Novel Transient Receptor Potential Vanilloid 4 (TRPV4) Agonists as Regulators of Chondrogenic Differentiation: Identification of Quinazolin-4(3 H)-ones and in Vivo Studies on a Surgically Induced Rat Model of Osteoarthritis” (J Med Chem, 2019).

Data set [1] can be described thus: Protein binding in plasma (unknown origin). Type of data set: ADME, cell-free.
Data set [2] concerns the target T1, Transient receptor potential cation channel subfamily V member 4 (Homo sapiens, UniProt Q9HBA0). The data set is described as follows: Agonist activity at recombinant human TRPV4 expressed in […] cells by SOX9 luciferase reporter gene assay. The class given is cell-based. The method in brief:
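ATDC5 cells stably carrying a SOX9 reporter gene construct and human TRPV4 (pcDNA3.1) were seeded at 2.0 × 10^4 cells/well and treated with compound. Luciferase luminescence was measured the next day.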
(In general: In a reporter assay the amount or activity of a reporter protein is the signal.)

Data set [3] concerns the target T1, Transient receptor potential cation channel subfamily V member 4. Nature of the data set: Agonist activity at recombinant human TRPV4 expressed in HEK293 cells assessed as increase in intracellular calcium level after 30 mins by Fura-2 AM/Pluronic F-127 probe based fluorescence assay. Type of data set: cell-based. The method in brief: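 HEK293 cells transiently expressing human TRPV4 were loaded with 5 µM Fura-2 AM plus 0.2% Pluronic F-127 for 30 min at 37 °C in HEPES buffer (pH 7.4, 1.8 mM CaCl2, 0.1% BSA). They were then washed and resuspended. Intracellular Ca2+ was read by Fura-2 ratio imaging (excitation 340/380 nm, emission 510 nm).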
In general terms: Calcium flux is commonly read through the fluorescence of an indicator in the cells.

The target of data set [4] is Transient receptor potential cation channel subfamily V member 1 (Homo sapiens) (UniProt Q8NER1). The data set is described as follows: Agonist activity at human TRPV1 assessed as increase in intracellular calcium level at 10 uM relative to control. Type of data set: cell-based.
Chain of Transient receptor potential cation channel subfamily V member 1 (Homo sapiens) (Q8NER1 whole entry): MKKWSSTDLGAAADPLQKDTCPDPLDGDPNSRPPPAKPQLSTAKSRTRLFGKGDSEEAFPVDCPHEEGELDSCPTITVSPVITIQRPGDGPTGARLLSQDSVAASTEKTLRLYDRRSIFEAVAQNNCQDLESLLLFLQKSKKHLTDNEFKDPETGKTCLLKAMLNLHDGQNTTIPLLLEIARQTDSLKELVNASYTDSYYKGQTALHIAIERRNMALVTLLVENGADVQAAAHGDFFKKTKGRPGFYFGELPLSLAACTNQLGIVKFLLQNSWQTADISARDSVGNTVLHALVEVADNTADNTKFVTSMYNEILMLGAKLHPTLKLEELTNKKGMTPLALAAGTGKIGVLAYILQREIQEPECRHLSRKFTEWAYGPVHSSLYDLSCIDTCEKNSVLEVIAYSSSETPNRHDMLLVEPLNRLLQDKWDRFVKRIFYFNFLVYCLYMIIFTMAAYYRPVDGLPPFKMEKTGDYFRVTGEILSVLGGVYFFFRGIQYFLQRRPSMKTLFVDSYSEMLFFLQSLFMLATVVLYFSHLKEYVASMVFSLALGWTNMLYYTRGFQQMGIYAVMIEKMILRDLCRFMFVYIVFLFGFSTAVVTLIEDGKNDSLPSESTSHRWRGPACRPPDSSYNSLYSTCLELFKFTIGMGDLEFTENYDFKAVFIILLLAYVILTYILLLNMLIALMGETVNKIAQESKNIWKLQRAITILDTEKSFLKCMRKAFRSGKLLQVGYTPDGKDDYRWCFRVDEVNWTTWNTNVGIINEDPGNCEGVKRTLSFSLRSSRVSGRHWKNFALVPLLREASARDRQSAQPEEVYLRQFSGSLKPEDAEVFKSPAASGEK
The nature of data set [5]: Solubility of the compound in saline. The class given is physicochemical.

Values after ≈ are worked out from the molar mass of the structure shown.

T1 sequence (Q9HBA0 whole entry): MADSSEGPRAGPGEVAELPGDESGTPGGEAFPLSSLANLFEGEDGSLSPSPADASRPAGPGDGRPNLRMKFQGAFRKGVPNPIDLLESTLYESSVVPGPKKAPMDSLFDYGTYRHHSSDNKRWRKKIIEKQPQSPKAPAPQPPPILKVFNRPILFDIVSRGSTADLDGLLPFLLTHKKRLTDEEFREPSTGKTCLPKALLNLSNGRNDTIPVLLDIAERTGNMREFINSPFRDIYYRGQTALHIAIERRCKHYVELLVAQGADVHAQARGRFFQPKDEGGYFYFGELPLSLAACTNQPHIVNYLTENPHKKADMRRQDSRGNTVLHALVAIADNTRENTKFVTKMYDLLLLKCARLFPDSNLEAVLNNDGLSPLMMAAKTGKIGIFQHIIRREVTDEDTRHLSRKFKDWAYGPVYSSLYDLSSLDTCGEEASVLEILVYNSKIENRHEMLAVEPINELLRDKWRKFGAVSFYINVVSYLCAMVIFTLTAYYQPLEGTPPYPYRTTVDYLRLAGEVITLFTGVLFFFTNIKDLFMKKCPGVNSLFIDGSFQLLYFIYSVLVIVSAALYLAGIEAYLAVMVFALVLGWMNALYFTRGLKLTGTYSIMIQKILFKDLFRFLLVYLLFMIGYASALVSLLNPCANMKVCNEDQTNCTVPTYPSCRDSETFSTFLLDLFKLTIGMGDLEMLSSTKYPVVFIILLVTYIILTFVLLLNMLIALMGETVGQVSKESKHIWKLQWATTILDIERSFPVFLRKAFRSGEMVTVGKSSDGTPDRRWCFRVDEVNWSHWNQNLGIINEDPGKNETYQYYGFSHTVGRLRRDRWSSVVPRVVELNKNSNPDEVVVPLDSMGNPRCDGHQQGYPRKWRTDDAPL

Usually fraction unbound stands for free concentration divided by total concentration. A lower fraction unbound goes with extensive binding. As a reminder, the EC50 is the concentration at which the effect is half-maximal. The term solubility denotes the concentration that dissolves in the medium under given conditions. Regarding `CN1CCN(c2nc3c(F)cccc3c(=O)n2-c2ccc(OC3CCOCC3)cc2)CC1`, the free fraction (fraction unbound) in data set [1] was found to be 0.297. The ECmax in data set [2] was determined as 2500 nM. Also, the EC50 in data set [3] was 870 nM. The Activity in data set [4] is 8.7%. Moreover, the solubility in data set [5] is 1110 µg/mL (≈ 2520 µM).
